Laboratory results published in ChEMBL document CHEMBL4513216, “Probing the Open Global Health Chemical Diversity Library for Multistage-Active Starting Points for Next-Generation Antimalarials” (ACS Infect Dis, 2020).

Test: Toxicity liver stage against HepG2, at 10uM
Assay type: cell-based
Set-up: test concentration 10 uM, cell line HepG2-A16-CD81EGFP
Details: human, HepG2-A16-CD81EGFP cells; read-out: INHIBITION
In short: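 Uninfected HepG2-A16-CD81EGFP cells, 3 × 10^3 per well, 1536-well, plated on prespotted compound at 10 μM final, parasite-free screening media added to match infected plates; puromycin 10 μM positive, DMSO 0.5% negative; run in parallel with 48 h PbLuc assay at 37 °C, 5% CO2; viability by CellTiter-Glo luminescence, normalized to controls.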

Structure (SMILES) | cytotoxicity at 10 µM [%]
COC(=O)c1ccc(Cl)c(NS(=O)(=O)c2cnn(C)c2)c1 | 0.214
COCCN1CCC(c2nc3c([nH]2)CC(C)(C)CNC3=O)C1 (stereo unspecified) | -2.18
O=C1[C@H]2CN(Cc3ccco3)C[C@H]2CN1c1ccsc1 | -71.9
Cn1cc(-c2ccc(C3CCCCN3Cc3cccnc3)cn2)cn1 (stereo unspecified) | 11.6
CN(Cc1ccccn1)C(=O)CC1CCOc2ccccc21 (stereo unspecified) | 11.6
CC(C)C1SCC(=O)Nc2c1cnn2-c1ccc(F)cc1 (stereo unspecified) | 1.23
O=C(CN1CCCS1(=O)=O)Nc1cccc(COC2CCCCC2)c1 | 0.568
Fc1cnc(N2CCOC3(CCN(Cc4cccs4)CC3)C2)nc1 | 0.73
Cc1n[nH]c(C2CN(C(=O)CCOCC(F)(F)F)CCO2)n1 (stereo unspecified) | -12.9
COCCCN1CC2(CCC1=O)CCN(Cc1cc(C(C)C)no1)CC2 | -2.1
COCc1ncn2c1CN(S(=O)(=O)c1ccc(C)cc1)CC2 | -1.18
O=C(NCc1ccco1)c1cc[n+]([O-])cc1 | 3.33
O=C(CCc1ccccn1)N1CCCC1 | -6.96
CC(O)(CNC(=O)NCCc1ccc2c(c1)CCO2)c1ccccc1 (stereo unspecified) | 6.36
Cc1cccc(C(=O)N2C[C@@H]3C(CC(=O)N4CCCC4)[C@@H]3C2)n1 (stereo partly specified) | 1.82
CNC(=O)C1Cn2ccnc2C2(CCN(C(=O)CC3CCCC3)CC2)O1 (stereo unspecified) | -145
CN1CCOC(CN(C(=O)CCc2ccco2)c2nccs2)C1 (stereo unspecified) | -16.1
CC[C@H](C)[C@H](N)C(=O)N1CC(=O)c2sc(NC3CCCCC3)nc2C1 | -13.7
Cc1cccc(=O)n1CCC(=O)N1CC[C@@](O)(C2CCC2)[C@H](C)C1 | 5.8
O=C(CCn1c(C(F)F)cc2cccnc21)NC1CCCCC1 | -27.9
Cn1ccc(C(=O)NCC2(O)CCN(c3cnccn3)C2)n1 (stereo unspecified) | 3.45

Structure (SMILES) | cytotoxicity at 10 µM [%]
CC(C)CNC(=O)c1ccc(NC(=O)NC2CC2)cc1Cl | 2.56
Cc1c[nH]c(C2CCCN(Cc3cccc(C(=O)O)c3)C2)n1 (stereo unspecified) | 9.59
CCC(Nc1nc(C(C)C)nc2c1cnn2C)c1ccncc1 (stereo unspecified) | -48
CC(C)c1cccc(CSc2nnc(CN3CCCC3=O)o2)n1 | 3.59
O=C1[C@H]2CN(Cc3ccoc3)C[C@H]2CN1Cc1cccnc1 | -76.5
CCCc1nc(N2CC[C@@H](c3ccc4c(c3)OCO4)[C@H](O)C2)no1 | -9.87
CN1CCO[C@@H]2CN(S(=O)(=O)c3ccccc3)CC[C@@H]2C1 | -0.461
CC(O)CN(CC(=O)NC(=O)NC1CC1)c1ccccc1 (stereo unspecified) | -2.14
CC(=O)N1CC2(CCN(S(=O)(=O)N(C)C)CC2)C2(CCNC2=O)C1 (stereo unspecified) | -6.9
C[C@H](NC(=O)C1(N(C)Cc2ccccc2)Cc2ccccc2C1)C(N)=O | 0.521
CCOCC1CN(S(C)(=O)=O)Cc2nn(C)cc21 (stereo unspecified) | -95.9
CC1=C(C(=O)N(C)Cc2n[nH]c3c2CCCCC3)C(C)NC(=O)N1 (stereo unspecified) | -0.178
O=c1ccc(-n2ccnc2)nn1CCNS(=O)(=O)c1ccccc1Cl | -0.947
Cc1cc(C)c(CNC(=O)C(C)Oc2ccccc2C#N)c(=O)[nH]1 (stereo unspecified) | 4.59
CN(C)C(=O)c1cccc(NC(=O)c2cnn(C)c2)c1 | -1.96
COCCN1CCC(NCc2ccc(F)cc2F)C1 (stereo unspecified) | -2.67
CC(=O)CSc1nnc2n1N=CN(c1cccc(Cl)c1)C2 | 1.05
O=c1ncn(-c2cccc(F)c2)c2ncccc12 | 4.19
CC(=O)c1ccc(C(=O)N2C[C@@H](CN3CCCC3)[C@@H](CO)C2)cc1 | -0.434
CNc1nc2ncc(Cl)cc2cc1C#N | 5.05
COc1cccc(CC(C)NC(=O)c2ccc(CNC(C)=O)cc2)c1 (stereo unspecified) | 7.21

Structure (SMILES) | cytotoxicity at 10 µM [%]
CC(=O)Nc1cc(CCC2CCN(C(=O)c3ccccn3)CC2)ccn1 | -0.331
Cc1nn(C)c(C)c1CN1CCCC(c2ccc(C(=O)O)cc2)C1 (stereo unspecified) | -8.82
COCC1CC2(CCN(C(=O)c3ccccc3C)CC2)CN1C(C)C (stereo unspecified) | 7.77
CCNc1ncc(C(=O)N(C)Cc2nc3ccccc3n2C)cn1 | 6.09
O=C(CO)N1CCC(F)(F)C2(CCN(c3ccccc3)C2)C1 (stereo unspecified) | 13.8
CCOCCN1C[C@H](C(=O)Nc2cccnc2)[C@@H]2CCO[C@@H]2C1 | -101
CCn1cc(NS(=O)(=O)c2ccc(F)cc2)c(C(=O)NCC(C)C)n1 | 6.6
COCCCN1CCCC12CCN(c1ncccn1)CC2 | 2.87
CCC(=O)N1CCC(c2nnc(Cn3cncn3)n2C2CC2)CC1 | -15.4
CN(Cc1cc2n(n1)CCNC2)Cc1n[nH]c2c1CCCCC2 | -6.32
O=C(NC1CCCC1)c1nc(COc2ccc3c(c2)OCO3)no1 | 2.87
O=C(Nc1ccccc1N1CCOC1=O)N1CCc2sccc2C1 | -5.55
O=C(COc1ccc(F)cc1F)N1CCOCC(O)(CN2CCCC2)C1 (stereo unspecified) | 0.678
CN1CCC(c2cccc(C(=O)N(C)C)n2)CC1 | 4.53
O=C(c1cccnc1)N1CCN2C[C@H](OCc3ccccc3)C[C@H]2C1 | -75.2
CCc1nnc2n1CCN(C(=O)c1cnc(-c3cccs3)s1)C2 | -3.28
CN(C)Cc1cnc(CC2CCN(CCc3ccccc3)CC2)cn1 | -6.07
CCCc1nnc(N2CC[C@@](O)(C3CCOCC3)[C@H](C)C2)s1 | 8.26
c1cnnc(-c2noc(CCN3CCCO3)n2)c1 | -3.61
O=C(Cc1n[nH]c2ccccc12)N1CCCC1Cn1cccn1 (stereo unspecified) | -14.7
Fc1cccc(-c2nc(CN3CCOC(Cn4cncn4)C3)co2)c1 (stereo unspecified) | -11.4

Structure (SMILES) | cytotoxicity at 10 µM [%]
CCC(NC(=O)NC1CCN(S(C)(=O)=O)CC1)c1cccs1 (stereo unspecified) | -11.6
Cc1ccnc(C2CN(c3ccnc(C)n3)C2)n1 | -2.4
CC(=O)N1CCCC(c2ccc(Cc3ccccc3)cn2)C1 (stereo unspecified) | -20.6
CNCc1cnc(Nc2ccccc2)nc1 | 1.38
Fc1ccc(OCCCNC2=NCCN2)cc1 | 5.08
CC(=O)NCc1cc2n(n1)CCN(Cc1ccccc1OC(F)(F)F)C2 | -2.84
Cc1nc(C)n(CC2CCCN2Cc2nc(-c3cccs3)no2)n1 (stereo unspecified) | -4.02
CCN1C[C@H]2CCN(C(=O)NC3CCCC3)CC[C@H]2S1(=O)=O | -3.52
CN(C)C(=O)CN1C(=O)[C@@H]2CC[C@H]1CN(Cc1ccccc1C#N)C2 | 1.22
CN(C)c1ccccc1CN1CCCC(N2CCCC2=O)C1 (stereo unspecified) | -9.13
COc1ccc(CC(=O)N2CCCC(c3cc(C)[nH]n3)C2)cc1 (stereo unspecified) | -7.69
CC(=O)N1CCCC(c2nc(-c3ccccc3)c[nH]2)C1 (stereo unspecified) | 6.48
COc1cccc(CNC(=O)CCNS(=O)(=O)c2ccc(C)cc2)c1 | -137
CN(Cc1cnccn1)C(=O)[C@@]12CNC[C@@H]1CN(Cc1ccccc1)C2 | -2.59
COc1ccc(CNC(=O)Nc2cccnc2OC)cc1O | -26.3
Cc1nnc(Nc2cccc(C3CCN(CCO)CC3)n2)s1 | 2.37
CC(c1ccc2c(c1)OCO2)n1cc2nc(N(C)C)[nH]cc-2c1=O (stereo unspecified) | -2.72
Cn1cccc1C(O)CNS(=O)(=O)c1ccccc1Br (stereo unspecified) | -11.1
